Key:
[1] = Evaluated for Pharmacokinetic property: Area under the curve; format: ADME; parameters: concentration or dose not given beside the values
[2] = Evaluated for time required to reach maximum concentration in plasma; format: ADME
Syrian golden hamster = assay: Suppression of Hamster ethanol intake by 0.07 mmol o.d. i.p.; format: functional, Mesocricetus auratus
In short: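 Male Syrian golden hamsters (80-120 g) at 23 °C on a 12/12-h cycle had free access to chow, water and 15% ethanol. Baseline was 6 days of daily ip saline with 0.5% DMSO. Then 0.07 mmol ip daily for 6 days. 24-h ethanol intake recorded. Mean ± SD of 4-6 hamsters.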

[3] = molecular target: Monoamine oxidase (Mesocricetus auratus); assay: Inhibition of Hamster Liver mitochondrial Monoamine oxidase.
[4] = tested on: Aldehyde dehydrogenase, mitochondrial (Mesocricetus auratus); assay: Accumulation of 5 HIAL in isolated Hamster Liver Mitochondria at 3 uM.
[5] = tested on: Aldehyde dehydrogenase, mitochondrial (Mesocricetus auratus); assay: Accumulation of 5 HIAL in isolated Hamster Liver Mitochondria at 9 uM.
[6] = tested on: Aldehyde dehydrogenase, mitochondrial (Mesocricetus auratus); assay: Accumulation of 5 HIAL in isolated Hamster Liver Mitochondria at 0.3 uM.
[7] = tested on: Aldehyde dehydrogenase, mitochondrial (Mesocricetus auratus); assay: Accumulation of 5 HIAL in isolated Hamster Liver Mitochondria at 0.9 uM.
Mesocricetus auratus [8] = organism: Mesocricetus auratus; assay: Evaluated for the 5-HIAL accumulation in isolated Hamster Liver Mitochondria at the 3 uM
Mesocricetus auratus [9] = organism: Mesocricetus auratus; assay: Evaluated for percentage inhibition of 5-HIAA formation in isolated Hamster Liver Mitochondria at the 9 uM

Row | Structure (SMILES) | AUC [1] [nM hr ml] | Tmax [2] [h] | IC50 [3] [µM] | Control [4] [%] | Control [5] [%] | Control [6] [%] | Control [7] [%] | Suppression (Syrian golden hamster) [%] | Control (Mesocricetus auratus [8]) [%] | inhibition (Mesocricetus auratus [9]) [%]
1 | O=c1c(-c2ccc(O)cc2)coc2cc(O)ccc12 [DAIDZEIN] | 130 | 1 | – | – | – | – | – | 22 | – | 80.6
2 | O=C(O)CCCCCCCCCCOc1ccc2c(=O)c(-c3ccc(O)cc3)coc2c1 | 56 | 0.5 | – | – | – | – | – | 86 | – | –
3 | O=c1c(-c2ccc(O)cc2)coc2cc(OCC(O)CO)ccc12 (stereo not drawn) | 141 | 0.5 | 1.7 | 63 | 30.5 | 112 | 97.5 | 0 | – | –
4 | O=C(O)CCCCCCCCCOc1ccc2c(=O)c(-c3ccc(O)cc3)coc2c1 | 73 | 0.5 | 10 | 189 | 129 | 234 | 233 | 84 | – | –
5 | CCOc1ccc2c(=O)c(-c3ccc(O)cc3)coc2c1 | 38 | 1 | 0.3 | 34.3 | 17.8 | 88.6 | 62.9 | 0 | – | –
6 | O=c1c(-c2ccc(O)cc2)coc2cc(O[C@@H]3O[C@H](CO)[C@@H](O)[C@H](O)[C@H]3O)ccc12 [DAIDZIN] | 120 | 1 | – | – | – | – | – | 62 | – | –
7 | O=c1c(-c2ccc(O)cc2)coc2cc(O)cc(O)c12 [GENISTEIN] | 134 | 1 | – | – | – | – | – | 0 | – | –
8 | C=CCOc1ccc2c(=O)c(-c3ccc(O)cc3)coc2c1 | 29 | 1 | 0.45 | 56.1 | 26.7 | 106 | 91 | 0 | – | –
9 | O=c1c(-c2ccc(O)cc2)coc2cc(OCCCCCCBr)ccc12 | 62 | 2 | 2 | 108 | 74 | 144 | 112 | 29 | – | –
10 | O=c1cc(-c2ccccc2)oc2cc(O)cc(O)c12 [CHRYSIN] | 110 | 1 | – | – | – | – | – | 0 | – | –

Second part, led by results:

Row | AUC [1] [nM hr ml] | Tmax [2] [h] | IC50 [3] [µM] | Control [4] [%] | Control [5] [%] | Control [6] [%] | Control [7] [%] | Structure (SMILES) | Suppression (Syrian golden hamster) [%] | Control (Mesocricetus auratus [8]) [%] | inhibition (Mesocricetus auratus [9]) [%]
11 | 68 | 0.5 | 2.1 | 228 | 192 | 310 | 265 | O=C(O)CCCCCCOc1ccc2c(=O)c(-c3ccc(O)cc3)coc2c1 | 69 | – | –
12 | 111 | 0.5 | – | – | – | – | – | O=c1cc(-c2ccccc2)oc2c(O)c(O)ccc12 [7,8-DIHYDROXYFLAVONE] | 0 | 79.1 | –
13 | 99 | 1 | – | – | – | – | – | COc1ccc(-c2coc3cc(O)cc(O)c3c2=O)cc1 [BIOCHANIN] | 0 | – | –
14 | 99 | 0.5 | 7 | 141 | 86.1 | 165 | 176 | O=c1c(-c2ccc(O)cc2)coc2cc(OCCC3OCCCO3)ccc12 | 32 | – | –
15 | 73 | 2 | 0.15 | 34.7 | 20.5 | 75.8 | 57.8 | O=c1c(-c2ccc(O)cc2)coc2cc(OCCCBr)ccc12 | 0 | – | –
16 | 68 | 2 | 4 | 87.7 | 42.9 | 112 | 116 | O=c1c(-c2ccc(O)cc2)coc2cc(OCCCCBr)ccc12 | 14 | – | –
17 | 77 | 0.5 | – | – | – | – | – | O=C(O)CCCCCOc1ccc2c(=O)c(-c3ccc(O)cc3)coc2c1 | 69 | – | –
